Bioassay records as filed in PubChem.
Exocytosis inh – blocks lytic granule exocytosis; TALL-104 LAMP-1 surface exposure, flow cytometry; cells stimulated with thapsigargin and PMA; inhibition, % at 10 µM; 0.66% of 360,000 active;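 active = inhibition above about 55%, limit read from the data; inconclusive = no clear call, values can overlap the other calls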
Arr AP2 block – inhibitors of human beta-arrestin and AP2 interaction | inhibition, % at 10 µM | 0.31% of 340,000 active | FITC-arrestin peptide / GST-AP2 beads, flow cytometry; AP2 beta2 appendage carries R879A mutation | AID 504490;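 active = inhibition above a set limit, near 3 SD of compounds lacking own fluorescence, cut at about 54% in these data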
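System: GST-AP2 R879A glutathione beads | Also added: FITC-arrestin peptide, 50 nM | Times: 12 min plus 1 h, RT | Signal: Bead flow cytometry, FITC channel | Buffer or medium: PBS with 0.05% Tween 20 and 0.1% BSA | Read-out basis: Percent drop in bead-associated FITC signal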
Myeloid diff 2 – compounds promoting myeloid differentiation; ER-HoxA9 myeloid progenitors, lysozyme-GFP differentiation, flow cytometry; calls only at 10 µM; 1% of 360,000 active; AID 624256;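 active = normalized GFP-positive differentiation at or above the plate's own cutoff, the solvent-only control mean plus 3 SD; inconclusive = no clear call, values can overlap the other calls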;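 also: cells exposed to compound for four days before flow analysis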
ATG4B inhibitor – inhibitors of human ATG4B cysteine protease. ATG4B cleavage of LC3-PLA2, NBD-HPC fluorescence, 1 h. inhibition, % at 8.33 µM. 0.51% of 340,000 active. AID 504462; in the data active = inhibition above about 40%
ABCB6 inh 2 – human ABCB6 transporter inhibition; Q9NP58; K562-ABCB6 porphyrin accumulation, flow cytometry, 1 h; stronger effect = lower value; fluorescence ratio to DMSO, % at 10 µM; 0.19% of 360,000 active; AID 602162;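 active = fluorescence ratio to DMSO below 75%, the collection mean minus 3 SD; inconclusive = too few cells collected in the well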;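 also: signal is porphyrin accumulated inside mitochondria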
NRP1-CendR mod – alters CendR peptide binding to human NRP-1; O14786; FAM-RPARPAR peptide binding to NRP-1, fluorescence polarization; inhibition, % at 25 µM; 0.85% of 360,000 active;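 active = inhibition or corrected inhibition above about 18%, plus a signal ratio from 0.5 to 1.5, limit read from the data, passing the limit was not always enough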
Target sequence (O14786 whole entry, looked up): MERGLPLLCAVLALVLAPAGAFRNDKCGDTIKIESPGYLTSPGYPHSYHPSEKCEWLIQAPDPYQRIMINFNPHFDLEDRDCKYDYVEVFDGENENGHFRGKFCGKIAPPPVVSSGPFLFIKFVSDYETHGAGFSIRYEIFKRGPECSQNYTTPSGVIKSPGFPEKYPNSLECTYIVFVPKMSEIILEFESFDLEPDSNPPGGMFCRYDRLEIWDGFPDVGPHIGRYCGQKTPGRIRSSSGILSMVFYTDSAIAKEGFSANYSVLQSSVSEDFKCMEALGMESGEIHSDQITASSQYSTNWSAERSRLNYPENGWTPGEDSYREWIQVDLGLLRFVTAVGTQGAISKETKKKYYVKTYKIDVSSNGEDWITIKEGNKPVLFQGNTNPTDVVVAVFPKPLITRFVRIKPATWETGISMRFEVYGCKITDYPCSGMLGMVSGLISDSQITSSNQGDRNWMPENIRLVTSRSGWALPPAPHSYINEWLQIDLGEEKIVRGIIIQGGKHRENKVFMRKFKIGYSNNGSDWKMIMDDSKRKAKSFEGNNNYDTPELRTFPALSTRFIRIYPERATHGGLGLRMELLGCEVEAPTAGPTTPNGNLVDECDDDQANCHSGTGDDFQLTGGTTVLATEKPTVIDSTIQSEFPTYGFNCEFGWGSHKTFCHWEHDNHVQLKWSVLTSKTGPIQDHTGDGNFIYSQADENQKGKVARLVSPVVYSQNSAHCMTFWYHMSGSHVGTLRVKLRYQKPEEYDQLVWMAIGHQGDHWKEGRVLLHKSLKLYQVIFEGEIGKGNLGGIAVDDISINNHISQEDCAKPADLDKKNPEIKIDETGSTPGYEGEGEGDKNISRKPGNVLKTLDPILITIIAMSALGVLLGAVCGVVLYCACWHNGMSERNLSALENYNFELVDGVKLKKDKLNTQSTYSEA
Hits are given with their value; 0 = inactive; ? = inconclusive; - = not tested or not shown; + = active, no number; ! = not confirmed by another sample. This is a sample that favours compounds with a hit; in the whole collection about 3.3% have one here.

SMILES | Exocytosis inh | Arr AP2 block | Myeloid diff 2 | ATG4B inhibitor | ABCB6 inh 2 | NRP1-CendR mod
COc1ccc(/C=C/C(=O)NC(=S)Nc2cc3oc4ccccc4c3cc2OC)cc1 | 0 | 0 | 0 | 0 | 0 | 0
Fc1ccccc1Nc1ncnc2c1nnn2Cc1ccccc1 | 0 | 0 | - | 0 | 0 | 0
CSc1nnc(-c2sccc2-n2cccc2)o1 | 0 | 0 | 0 | 0 | 0 | 0
COC(=O)C(Cc1ccccc1)NS(=O)(=O)c1ccccc1Br (centres undefined) | 0 | 0 | 0 | 0 | 0 | 0
CC1c2ccsc2CCN1C(=O)NC(=O)c1ccc(Cl)cc1 (centres undefined) | 0 | 0 | 0 | 0 | 0 | 0
CN(C)C(=O)c1ccc(NC(=O)COC(=O)C2CCN(S(=O)(=O)c3ccc4c(c3)OCCO4)CC2)cc1 | 0 | 0 | - | 0 | 0 | 0
COc1ccc(OC)c(-c2cc(C(=O)Nc3c(C)nn(Cc4ccccc4C)c3C)no2)c1 | 0 | 0 | + | 0 | 0 | 0
O=C(Nc1ccc(Cl)c(S(=O)(=O)N2CCOCC2)c1)c1cc(=O)[nH]c2ccccc12 | 0 | 0 | 0 | 0 | 0 | 0
CC(C)c1ccc(NC2CCCN(C(=O)c3cccnc3)C2)cc1 (centres undefined) | 0 | 0 | 0 | 0 | 0 | 0
Cc1ccc(N2C3=C(C(=O)CC(C)(C)C3)C(c3cn(C)nc3C)C3=C2CC(C)(C)CC3=O)cc1 | 0 | 0 | + | 0 | 0 | 0
CC(=O)/C(N=Nc1cc(C)ccc1O)=C(\C)O | 0 | 0 | + | 0 | 0 | 0
CCc1ccc(C2=NN(S(C)(=O)=O)C(c3cccs3)C2)cc1 (centres undefined) | 0 | 0 | + | 0 | 0 | 0
O=C(O)c1cc(S(=O)(=O)N2CC3CC3C2C(=O)O)c(Cl)cc1Cl (centres undefined) | 0 | 0 | 0 | 0 | 0 | 0
Cc1ccc2nc(N3CC(=O)Nc4ccccc43)nc(-c3ccccc3)c2c1 | 0 | 0 | + | 0 | 0 | 0
COc1ccc(S(=O)(=O)/N=C2\C=C(Nc3ccc(O)cc3)C(=O)c3ccccc32)cc1 | 68 | 0 | ? | 0 | 0 | 0
CCOc1ccc(NC(=O)CSc2nnc(COc3c(C)cccc3C)o2)cc1 | 0 | 0 | 0 | 0 | 0 | 24
CCCC1=Nc2cc(C(=O)N3CCCC3)ccc2Sc2ccc(C)cc21 | 0 | 0 | 0 | 0 | 0 | 0
O=C(NNC(=O)c1ccccc1Br)c1cccs1 | 0 | 0 | 0 | 0 | 0 | 25
C=CCn1c2ccccc2c2nnc(SCCN3CCCCC3)nc21 | 0 | 0 | 0 | 0 | 0 | 0
CCc1cccc(C)c1NC(=O)Nc1c(Br)cnn1C | 0 | 0 | 0 | 0 | 0 | 0
COCC(C)n1c(C)cc(C(=O)COC(=O)c2ccc3c(c2)NC(=O)CS3)c1C (centres undefined) | 0 | 0 | 0 | 0 | 0 | 30
O=S(=O)(CCN1C=CC(C(F)(F)F)=NCC1)c1ccc(Cl)cc1Cl | 0 | 0 | 0 | 0 | 0 | 0
O=C(NN=C1CCCCC1)Nc1ccccc1Cl | 0 | 0 | 0 | 0 | 0 | 0
COc1cc(/C=C/C(=O)c2cccc([N+](=O)[O-])c2)cc(OC)c1OC | 0 | 0 | ? | 0 | 0 | 0
CCOC(=O)c1ccc(N=c2sc(C(=O)OC)cc(=O)n2CCCN2CCOCC2)cc1 | 0 | 0 | +! | 0 | 0 | 0
SMILES | Exocytosis inh | Arr AP2 block | Myeloid diff 2 | ATG4B inhibitor | ABCB6 inh 2 | NRP1-CendR mod
Cc1ccc(OCCOC(=O)c2c(-c3ccccc3)noc2C)cc1 | 73 | 0 | 0 | 0 | 0 | 0
Cc1cc(C)c(-c2csc(NC(=O)/C=C/c3cccs3)n2)c(C)c1 | 0 | 0 | + | 0 | 0 | 0
Cc1ccccc1S(=O)(=O)N(C)C[C@H]1OCc2cnnn2CCCC(=O)N([C@H](C)CO)C[C@H]1C | 0 | - | + | - | 0 | 0
c1ccc2c(c1)CCc1ccccc1C2=C1CCNCC1 | 0 | 0 | 0 | 0 | 0 | 0
CC(C)Oc1cc(N)c(Cl)cc1Cl | 0 | 0 | 0 | 0 | 0 | 0
Cc1cc(N)ccc1-n1nc2ccccc2n1 | 0 | 0 | + | 0 | 0 | 0
CN(C)c1ccc(-c2c(-c3ccc4c(c3)OCO4)noc2-c2ccsc2)cn1 | 0 | 0 | 0 | 0 | 0 | 0
CCN(CC)S(=O)(=O)c1ccc(N2Cc3ccccc3C2=N)cc1 | 0 | 0 | + | 0 | 0 | 0
